Compound activity (PubChem)
Most compounds without a hit are left out; they make up all but 2.6% or so of the library.
HSF-1 act – increases HSF-1 driven luciferase reporter signal; hit rate 1.7% among 300,000; activation, % at 9 µM; NIH3T3-HGL HSF-1 luciferase reporter, MG132, 8 h; 100% = twice DMSO control signal;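 active = mean replicate activation of at least 50% with a set share of replicates each reaching 50%; inconclusive = only one of those two conditions met; inactive = mean below 50% and too few replicates reaching it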;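 note: 0% = median of the neutral control wells and 100% = twice that signal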
Rad51 HR inh – Rad51 (human) homologous recombination inhibition. Q06609. hRad51 DNA strand exchange, fluorescence dequenching. inhibition, % at 10 µM. hit rate 0.085% among 200,000;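 active = inhibition above 40% at the single screening dose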;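 note: 0% = DMSO control wells and 100% = blanks with heterologous ssDNA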
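Test system: preformed human Rad51 ssDNA filaments. Compound dosing: single dose, 10 µM final compound. Incubation: filaments 15 min 37 °C, then compound 30 min. Technique: FRET fluorescence dequenching, excitation 485 nm, emission 520 nm. Read-out basis: percent inhibition from fluorescence, normalised to plate control and blank means. Benchmarks: plate controls and plate blanks.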
Hsp70 act – switches on Hsp70 transcription. HeLa Hsp70 promoter luciferase reporter, luminescence; scaled: vehicle 0, proteasome-inhibitor control 100%. activation, % at 10 µM. hit rate 0.04% among 200,000. AID 1203;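 active = activation above the mean across all tested compounds plus 3 SD, cutoff set per campaign, cut at about 5.5% in these data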;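 note: 100% = MG132 at 30 µM as the positive control and 0% = DMSO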
HSF1 inh – HSF1 inhibition; NIH3T3-HGL HSE-luciferase, MG132-induced, luminescence 8 h; active compounds read low; AID 2098; hit rate 0.77% among 300,000; activity change, negative = inhibition, % at 7.5 µM (by protocol);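 active = more than half of replicate wells show activity change below -50%, luminescence cut by over half; inconclusive = some wells, but at most half, below -50%; inactive = no replicate well below -50%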;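 note: luciferase reports HSF-1 transcriptional activity via heat shock element; 0% = median of DMSO wells and -100% = zero luminescence signal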
HSV augment – increases HSV replication in cells. AID 1956. hit rate 0.005% among 220,000. maximum fold increase. HSV replication augmentation in cells, fold increase; in the data active = maximum fold increase above about 1.5; inconclusive = no clear call, values can overlap the other calls; tested in PC3 cells
Mdm2 ligase inh – inhibitors of human Mdm2 E3 ubiquitin ligase. Q00987. cell-based MDM2 ubiquitination luciferase reporter, 2 h; 0 = plate control, 100 = twice control, blank-subtracted. signal enhancement, % at 5 µM. hit rate 0.11% among 210,000;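 active = signal enhancement of 30% or more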;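 note: luminescence tracks abundance of the self-degrading MDM2-luciferase fusion protein; higher signal means inhibition of MDM2 E3 ligase activity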
Target sequence (Q00987 whole entry, looked up, the tested form may be a part): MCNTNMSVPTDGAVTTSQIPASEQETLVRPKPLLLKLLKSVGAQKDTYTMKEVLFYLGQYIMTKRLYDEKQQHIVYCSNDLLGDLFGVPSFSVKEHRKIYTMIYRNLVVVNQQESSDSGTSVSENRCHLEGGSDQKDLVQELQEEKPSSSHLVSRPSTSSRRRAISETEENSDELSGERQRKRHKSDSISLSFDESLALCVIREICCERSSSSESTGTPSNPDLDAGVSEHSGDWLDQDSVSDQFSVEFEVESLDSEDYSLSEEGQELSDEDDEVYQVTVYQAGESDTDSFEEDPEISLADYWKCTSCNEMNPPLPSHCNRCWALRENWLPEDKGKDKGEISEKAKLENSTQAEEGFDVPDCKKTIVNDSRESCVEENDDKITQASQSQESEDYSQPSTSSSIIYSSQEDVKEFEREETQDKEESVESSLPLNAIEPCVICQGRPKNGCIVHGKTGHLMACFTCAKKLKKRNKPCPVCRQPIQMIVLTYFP
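system = mammalian cells stably expressing self-ubiquitinating, self-degrading MDM2 E3–luciferase fusion | quantity = 2000 cells per well seeded | incubation = 4 h cell settling then 2 h compound exposure, 37 °C | signal = SteadyLite luminescence, 15 min reagent step | benchmarks = plate control and blank wells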
* marks the source's active call; other numbers are inactive results; i = inactive; ? = inconclusive; . = no result given.

SMILES	HSF-1 act	Rad51 HR inh	Hsp70 act	HSF1 inh	HSV augment	Mdm2 ligase inh
C=C(C)CNC(=S)Nc1nc2c(cc1C(=O)OCC)CCCC2	59.8*	9.1	-0.6	35.9	i	-1.7
CC(C)(C)C(=O)Nc1ccc(NC(=O)c2ccco2)nc1	-91.5	.	.	-90.9*	.	.
COCCN(CCOC)c1nc(-c2ccc(C)cc2)nc2ccccc12	192.8*	.	.	105.8	.	.
COc1cc2c(cc1OC)CN(C(=O)c1ccc(Br)o1)CC2	-15.9	.	.	-1.7	i	2.2
Cc1cc(C)c(N(C(=O)c2csnn2)C(C(=O)NC2CCCC2)c2ccncc2)c(C)c1 (stereo not drawn)	-81.5	.	.	-76.0*	.	.
Cc1ccc(-c2cc(C(=O)Nc3cc(C)ccc3O)no2)cc1	41.3	.	.	25.9	.	.
COc1ccc(C(=S)Nc2ccc(N(C)C)cc2)cc1	59.6*	-1.5	-0.1	28.9	i	-2.0
COc1ccc(OCC(=O)Nc2ccc3c(c2)nc(CCN2CCCCC2)n3C)cc1	63.5*	.	.	39.8	.	.
COc1ccc(OCC(=O)Nc2ccc3c(c2)nc(CCN2CCC(C)CC2)n3C)cc1	30.3	.	.	19.8	.	.
Cc1cccc(C)c1NS(=O)(=O)c1ccc2c(c1)NC(=O)CO2	8.1	5.6	-0.2	0.5	i	4.0
Cc1ccc(C(=O)OCn2ncc(Cl)c(Cl)c2=O)cc1	-94.7	-0.2	87.7*	-93.6*	i	17.2
CCCCn1c(N)c(N(CCOC)C(=O)COC(=O)CCOc2ccccc2C)c(=O)[nH]c1=O	11.6	.	.	5.7	.	.
O=C1c2ccccc2C(=O)N1c1ccc(Br)c2cccnc12	-0.1	1.6	-0.2	6.2	i	-9.0
CSc1ccc(CCNC(=O)c2nn(C)c3c2CS(=O)(=O)c2ccccc2-3)cc1	51.1*	.	.	10.7	.	.
C/C(Cl)=C/Cc1c(C)[nH]c2ccc(C)cc2c1=O	58.2*	8.1	0.2	24.1	i	-8.4
CN(C)c1ccc(/C=N/NC(=S)NCc2ccccc2)cc1	55.3*	-6.7	0.0	15.6	i	-15.8
Cc1ccc2c(Cl)c(C(=O)NCC3CCCO3)sc2c1 (stereo not drawn)	54.1*	.	0.3	28.7	i	-18.5
O=S(=O)(c1ccc(Cl)s1)N1CCCc2cccc(O)c21	116.0*	-1.9	-0.1	69.7	i	-0.1
CC1CCc2c(sc(NC(=S)NC(=O)c3ccccc3)c2C#N)C1 (stereo not drawn)	58.7*	24.7	.	32.5	i	.
O=C1CCc2cc(NS(=O)(=O)c3ccc(F)cc3)cc3c2N1CC3	20.2	.	.	8.2	.	.
COc1ccc(C(NC(=O)c2ccc(=O)[nH]c2)C(=O)Nc2ccc(C(C)C)cc2)cc1 (stereo not drawn)	-72.0	.	-0.2	-61.2*	i	-76.7
O=C(O)CCc1ccc(-c2ccc(Br)cc2)n1Cc1ccco1	115.8*	-4.3	0.0	67.8	i	0.0
O=C(Nc1ccc(C(=O)N2CCOCC2)cc1)c1cnn2c(C(F)F)cc(-c3ccccc3)nc12	54.0*	-2.3	-0.4	12.9	i	-1.8
Cc1nn2c(N)c(-c3ccccc3)cnc2c1-c1ccccc1	2.8	.	.	-0.9	.	.
Nc1ccccc1Nc1ccc([N+](=O)[O-])cc1[N+](=O)[O-]	60.2*	6.8	0.7	18.3	i	-12.2
SMILES	HSF-1 act	Rad51 HR inh	Hsp70 act	HSF1 inh	HSV augment	Mdm2 ligase inh
Cc1ccc(S(=O)(=O)CC(=O)Nc2ccc(S(=O)(=O)Nc3onc(C)c3C)cc2)cc1	-87.6	8.8	-0.3	-83.5*	i	-9.0
Cc1cc(C)nc(NC(=O)c2c(F)c(F)c(F)c(C(=O)Nc3cc(C)cc(C)n3)c2F)c1	61.6*	.	.	18.5	.	.
O=C1c2cccnc2Oc2ccc(Cl)cc2N1Cc1ccc(F)cc1	-83.9	-5.5	-0.2	-79.1*	i	-10.4
C/C(=N\NC(=O)c1ccoc1C)c1cccc2ccccc12	57.3*	.	.	31.0	.	.
O=C(N/N=C/c1ccc(N2CCCCC2)o1)C(O)(c1ccccc1)c1ccccc1	65.8*	-14.3	-0.4	37.7	i	3.8
CCCCN(C)C(=O)CCC(=O)Nc1ccc2nc(N3CCOCC3)cc(C)c2c1	6.2	5.5	-0.2	3.8	i	-17.6
Cc1ccc(NC(=O)c2noc3c2CCc2ccccc2-3)cc1	?	-3.4	0.1	21.3	i	-0.9
CN1CCN(S(=O)(=O)c2ccc(Oc3cccc(C(F)(F)F)c3)nc2)CC1	-6.6	.	.	0.0	.	.
CN(C)/C=C/C(=O)c1ccncc1	22.8	14.6	-0.5	12.5	i	-12.9
N#CCc1c(C#N)c(N)nc(N2CCN(S(=O)(=O)c3ccccc3F)CC2)c1C#N	172.9*	.	.	132.8	.	.
CN(Cc1cn[nH]c1-c1cc2ccccc2o1)CC1CCOCC1	0.6	.	-0.3	11.9	i	-0.5
CCn1cc([N+](=O)[O-])c(C(=O)Nc2ccc(Cn3nc(C)cc3C)cc2)n1	-4.7	-1.4	0.0	4.0	i	-24.9
COc1ccc(-c2cc(C(=O)N3CCCC3)no2)cc1	24.2	.	.	-1.4	.	.
CC1(C)CC(=O)C(C(C2=C(O)CC(C)(C)CC2=O)c2ccc(Br)s2)C(=O)C1 (stereo not drawn)	123.8*	5.8	-0.3	102.2	i	-20.2
O=C(c1cnccn1)N(Cc1ccco1)C1(C(=O)NC2CCCC2)CCCCC1	0.0	7.7	-0.2	3.2	i	-10.4
Fc1ccc(/C=N/NC(=S)Nc2ccc(Cl)cc2)cc1F	56.1*	1.5	0.8	33.6	i	-13.4
Cc1ccc(C(=O)Nc2ccc3nc(C)sc3c2)s1	56.1*	5.2	0.0	32.6	i	-20.3
CCOC(=O)c1sc(NC(=O)c2ccccc2)cc1C	55.4*	4.5	-0.2	25.3	i	-7.2
COc1cc(C(=O)NCCOc2ccccc2C)c(Br)c(OC)c1OC	12.8	.	-0.2	11.1	i	-2.0
CCOC(=O)c1sc(=NC(=O)c2cccc(OC)c2)n(C)c1C	33.8	-5.5	-0.1	21.7	i	-17.2
N#Cc1c(-c2ccc3c(c2)OCO3)csc1N	-83.3	0.2	-0.4	-81.3*	i	-6.4
Oc1ccccc1CNc1ccc(OC(F)(F)F)cc1	-64.2	.	-0.1	-59.6*	i	-11.0
Nc1ccc(-c2nc3ccc([N+](=O)[O-])cc3[nH]2)cc1	15.8	19.6	-0.4	17.8	i	-11.7
O=C(/C=C/c1ccc(Cl)c(Cl)c1)Nc1cccnc1	14.6	.	.	16.2	.	.
OCC1(Cc2ccccc2)CCN(Cc2ccc(C(F)(F)F)cc2)CC1	5.5	15.3	-0.1	11.2	i	-9.2
